The compounds below were run against Tumor necrosis factor (Homo sapiens, UniProt P01375) (assay: TNF-alpha production in PBMC by ELISA method).
In short: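 Human PBMC were isolated from heparinized blood by ficoll-histopaque and plated at […] cells/mL in RPMI 1640 with 20% autologous plasma and glutamine. Compound at 2X concentration was added in equal volume, 60 min preincubation, then LPS 10 ug/mL final. Supernatant was taken at 18 h for sandwich ELISA (mouse capture, rabbit detection, poly-HRP). IC50 is the concentration inhibiting TNFa production by 50% of control.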

Chain of Tumor necrosis factor (P01375 whole entry): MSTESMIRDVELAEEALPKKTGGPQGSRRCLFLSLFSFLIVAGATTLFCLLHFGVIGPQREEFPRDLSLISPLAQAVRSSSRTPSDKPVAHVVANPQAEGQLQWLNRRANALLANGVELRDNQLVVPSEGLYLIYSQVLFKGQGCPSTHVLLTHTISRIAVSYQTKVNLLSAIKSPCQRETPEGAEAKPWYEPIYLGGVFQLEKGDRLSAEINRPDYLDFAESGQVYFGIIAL

SMILES	IC50
CCOC(=O)CCCn1c(=O)c2c([nH]c(=S)n2C)n(C)c1=O [4-(8-Mercapto-3,7-dimethyl-2,6-dioxo-2,3,6,7-tetrahydro-purin-1-yl)-butyric acid ethyl ester]	100 µM
COc1ccc([C@@H]2CNC(=O)C2)cc1OC1CCCC1 (racemic) [Adeo]	12 µM
CCCn1c(=O)n(CCCC(=O)OCC)c(=O)c2nsnc21 [4-(5,7-Dioxo-4-propyl-4,5-dihydro-7H-[1,2,5]thiadiazolo[3,4-d]pyrimidin-6-yl)-butyric acid ethyl ester]	18 µM
CCCCOc1cc(C[C@@H]2CNC(=O)N2)ccc1OC [4-(3-Butoxy-4-methoxy-benzyl)-imidazolidin-2-one]	50 µM
CCOC(=O)CCCn1c(=O)c2c(ncn2C)n(C)c1=O [4-(3,7-Dimethyl-2,6-dioxo-2,3,6,7-tetrahydro-purin-1-yl)-butyric acid ethyl ester]	6 µM
CCCCCn1c(=O)n(CCCC(=O)OCC)c(=O)c2nccnc21 [4-(2,4-Dioxo-1-pentyl-1,4-dihydro-2H-pteridin-3-yl)-butyric acid ethyl ester]	16 µM
CCOC(=O)CCCn1c(=O)c2nc(-c3ccccc3)cnc2n(C)c1=O [4-(1-Methyl-2,4-dioxo-6-phenyl-1,4-dihydro-2H-pteridin-3-yl)-butyric acid ethyl ester]	> 200 µM
CCCCn1c(=O)n(CCCC(=O)OCC)c(=O)c2nccnc21 [4-(1-Butyl-2,4-dioxo-1,4-dihydro-2H-pteridin-3-yl)-butyric acid ethyl ester]	15 µM
CCCn1c(=O)n(CCCC(=O)OCC)c(=O)c2nccnc21 [4-(2,4-Dioxo-1-propyl-1,4-dihydro-2H-pteridin-3-yl)-butyric acid ethyl ester]	5 µM
Cn1c(=O)n(CCCC(=O)O)c(=O)c2nccnc21 [4-(1-Methyl-2,4-dioxo-1,4-dihydro-2H-pteridin-3-yl)-butyric acid]	> 200 µM
Cn1cnc2c1c(=O)n(CCCC(=O)O)c(=O)n2C [4-(3,7-Dimethyl-2,6-dioxo-2,3,6,7-tetrahydro-purin-1-yl)-butyric acid]	> 200 µM
Cn1c(=O)n(CCCC(=O)O)c(=O)c2ccccc21 [4-(1-Methyl-2,4-dioxo-1,4-dihydro-2H-quinazolin-3-yl)-butyric acid]	> 200 µM
CCOC(=O)Cn1c(=O)c2c(ncn2C)n(C)c1=O [(3,7-Dimethyl-2,6-dioxo-2,3,6,7-tetrahydro-purin-1-yl)-acetic acid ethyl ester]	200 µM
CCOC(=O)CCCn1c(=O)c2nccnc2n(C2CCOC2)c1=O (stereo not drawn) [4-[2,4-Dioxo-1-(tetrahydro-furan-3-yl)-1,4-dihydro-2H-pteridin-3-yl]-butyric acid ethyl ester]	19 µM
CCCn1c(=O)n(CCCC(=O)OCC)c(=O)c2c1ncn2C [4-(7-Methyl-2,6-dioxo-3-propyl-2,3,6,7-tetrahydro-purin-1-yl)-butyric acid ethyl ester]	5 µM
CCOC(=O)CCCCn1c(=O)c2c(ncn2C)n(C)c1=O [5-(3,7-Dimethyl-2,6-dioxo-2,3,6,7-tetrahydro-purin-1-yl)-pentanoic acid ethyl ester]	11 µM
COC(=O)c1ccc(Cn2c(=O)c3c(nc(Br)n3C)n(C)c2=O)cc1 [4-(8-Bromo-3,7-dimethyl-2,6-dioxo-2,3,6,7-tetrahydro-purin-1-ylmethyl)-benzoic acid methyl ester]	> 200 µM

SMILES	IC50
CCCn1c(=O)n(CCCC(=O)O)c(=O)c2nccnc21 [4-(2,4-Dioxo-1-propyl-1,4-dihydro-2H-pteridin-3-yl)-butyric acid]	> 200 µM
CCOC(=O)CCCn1c(=O)c2nc(CC)c(CC)nc2n(C)c1=O [4-(6,7-Diethyl-1-methyl-2,4-dioxo-1,4-dihydro-2H-pteridin-3-yl)-butyric acid ethyl ester]	130 µM
CCOC(=O)CCCn1c(=O)c2ccccc2n(C)c1=O [4-(1-Methyl-2,4-dioxo-1,4-dihydro-2H-quinazolin-3-yl)-butyric acid ethyl ester]	55 µM
CCOC(=O)CCCn1c(=O)c2nccnc2n(C)c1=O [4-(1-Methyl-2,4-dioxo-1,4-dihydro-2H-pteridin-3-yl)-butyric acid ethyl ester]	12 µM
CCOC(=O)CCCn1c(=O)c2c(nc(Br)n2C)n(C)c1=O [4-(8-Bromo-3,7-dimethyl-2,6-dioxo-2,3,6,7-tetrahydro-purin-1-yl)-butyric acid ethyl ester]	60 µM
Cn1c(=O)[nH]c(=O)c2[nH]c(=S)[nH]c21 [8-Mercapto-3-methyl-3,7-dihydro-purine-2,6-dione]	> 200 µM
CCOC(=O)c1ccc(Cn2c(=O)c3c([nH]c(=S)n3C)n(C)c2=O)cc1 [4-(8-Mercapto-3,7-dimethyl-2,6-dioxo-2,3,6,7-tetrahydro-purin-1-ylmethyl)-benzoic acid ethyl ester]	> 200 µM
CC(=O)CCCCn1c(=O)c2c(ncn2C)n(C)c1=O [1-(5-Oxohexyl)theobromine (pentoxifylline)]	85 µM
CCOC(=O)CCCn1c(=O)c2nsnc2n(C)c1=O [4-(4-Methyl-5,7-dioxo-4,5-dihydro-7H-[1,2,5]thiadiazolo[3,4-d]pyrimidin-6-yl)-butyric acid ethyl ester]	25 µM
Cn1c(=O)n(CCCC(=O)O)c(=O)c2nsnc21 [4-(4-Methyl-5,7-dioxo-4,5-dihydro-7H-[1,2,5]thiadiazolo[3,4-d]pyrimidin-6-yl)-butyric acid]	> 200 µM
CCOC(=O)CCn1c(=O)c2c(ncn2C)n(C)c1=O [3-(3,7-Dimethyl-2,6-dioxo-2,3,6,7-tetrahydro-purin-1-yl)-propionic acid ethyl ester]	10 µM
CCOC(=O)CCCn1c(=O)c2nccnc2n(CC(C)C)c1=O [4-(1-Isobutyl-2,4-dioxo-1,4-dihydro-2H-pteridin-3-yl)-butyric acid ethyl ester]	20 µM
CCCCCCCn1c(=O)c2nsnc2n(C)c1=O [6-Heptyl-4-methyl-4H-[1,2,5]thiadiazolo[3,4-d]pyrimidine-5,7-dione]	75 µM
COC(=O)c1ccc(Cn2c(=O)c3c(ncn3C)n(C)c2=O)cc1 [4-(3,7-Dimethyl-2,6-dioxo-2,3,6,7-tetrahydro-purin-1-ylmethyl)-benzoic acid methyl ester]	> 200 µM
COC(=O)/C=C\Cn1c(=O)c2nccnc2n(C)c1=O [(Z)-4-(1-Methyl-2,4-dioxo-1,4-dihydro-2H-pteridin-3-yl)-but-2-enoic acid methyl ester]	25 µM
CCOC(=O)CCCn1c(=O)c2nccnc2n(Cc2ccccc2)c1=O [4-(1-Benzyl-2,4-dioxo-1,4-dihydro-2H-pteridin-3-yl)-butyric acid ethyl ester]	175 µM
